Data taken from ChEMBL document CHEMBL4831490, “Silyl resveratrol derivatives as potential therapeutic agents for neurodegenerative and neurological diseases” (Eur J Med Chem, 2021).
Converted amounts (≈) assume the structure as drawn. The source made the active and inactive calls. The calls are words filed in the database; no cut-off is given here.

Experiments:
[1] = Toxicity in 3hpf zebrafish AB embryo assessed as LOAEL measured 96 hpf; set-up: species or system Danio rerio; conditions: in vivo, 96 h
Procedure, shortened: (§1)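 Zebrafish AB embryos collected at 3 hpf, 20 per well, in E3 medium with graded compound concentrations. Incubated 28.5 °C for 93 h further (to 96 hpf), mortality scored. NOEC/LOEC defined by mortality above 20%. Controls: 0.1% DMSO, three replicates; DEAB at 5 concentrations.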

[2] = system: RAW264.7; assay: Antiinflammatory activity in mouse RAW 264.7 cells assessed as decrease in LPS-induced TNF-alpha production at 10 uM measured after 24 hrs by ELISA; format: functional, cell-based
Procedure, shortened: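 RAW 264.7 macrophages, 5 × 10⁵ per well, given compound at 10 µM then stimulated with LPS (final 100 ng/mL). TNF-α in supernatants after 24 h measured by ELISA with capture/biotinylated detection antibody pairs.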

[3] = system: SH-SY5Y; assay: Neuroprotective activity against H2O2-induced oxidative stress in human SH-SY5Y cells assessed as increase in cell viability at 10 uM pretreated with H2O2 for 10 mins followed by compound treatment and measured after 24 hrs by MTT assay; format: functional, cell-based
[4] = Toxicity in 3hpf zebrafish AB embryo assessed as median lethal dose measured 96 hpf; set-up: species or system Danio rerio; conditions: in vivo
Procedure, shortened: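 AB zebrafish embryos collected 3 hpf, 20 per well in E3 medium with graded compound concentrations, kept at 28.5 °C to 96 hpf. LC50 was fitted as a sigmoid to mortality. NOEC/LOEC used >20% mortality as the effect. Negative control was 0.1% DMSO in triplicate; DEAB (0.1 µM–1 mM) served as positive control.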

[5] = species on record: Danio rerio; assay: Neuroprotective activity against PTZ-induced neuronal damage in 5 dpf zebrafish AB larvae assessed as effect on AChE activity at 10 uM pretreated for 1 hr followed by removal of medium and subsequent addition of fresh medium containing PTZ and compounds measured after 6 hrs by Ellman's method; format: functional, organism-based; conditions: time 7.0 hrs
Procedure, shortened: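 Zebrafish AB larvae at 120 hpf, five per well, ten replicates, two independent experiments. Pretreated 1 h at 26 °C with compound (10 µM) in water with 0.1% DMSO, then after a media change kept 6 h at 26 °C with compound plus 5 mM PTZ. Physostigmine (20 µM) was the control inhibitor. Homogenate supernatant assayed by Ellman method; activity normalized to BCA protein, as % of control.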

[6] = Toxicity in 3hpf zebrafish AB embryo assessed as NOAEL measured 96 hpf; set-up: species or system Danio rerio; conditions: in vivo, 96 h; procedure, shortened: as §1
[7] = Stability of the compound in human SH-SY5Y cells assessed as parent compound remaining measured after 72 hrs; format: ADME; conditions: read-out: Stability
Procedure, shortened: (§2)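 Compound incubated 72 h in PBS 1x (pH 7.4) or in SH-SY5Y culture medium; percentage of compound remaining determined.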

[8] = Stability of the compound in PBS buffer assessed as parent compound remaining measured after 72 hrs; format: physicochemical; conditions: read-out: Stability; procedure, shortened: as §2
[9] = system: SH-SY5Y; assay: Cytotoxicity against human SH-SY5Y cells assessed as reduction in cell viability at 10 uM measured after 24 hrs by MTT assay relative to control; format: cell-based
Procedure, shortened: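 SH-SY5Y cells grown in DMEM-F12 with 10% iFBS on collagen-pretreated plates; 2 × 10⁴ cells per well, left 24 h before compound in DMSO (final 1% DMSO) at 1, 10 and 100 µM. Viability by MTT 24 h after addition; mean and SD of at least eight readings from various experiments.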

[10] = system: Mus musculus; assay: Antioxidant activity in C57BL/6 mouse model of 3-NP-induced oxidative stress assessed as increase in SOD2 mRNA expression at 20 mg/kg, ip by qRT-PCR method; format: functional, organism-based
Procedure, shortened: (§3)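 C57BL/6 mice, 12 weeks old, n = 7 per group. 3-NP given i.p. twice daily, 10 h apart: 4 × 20, 4 × 40, 2 × 60 mg/kg (cumulative 360 mg/kg over 5 days). Compound 20 mg/kg i.p. in 13% hydroxypropyl-β-cyclodextrin with 2% Tween-80, given just before each morning 3-NP dose. Weight and motor scoring done before injections, last one 3 h after final 3-NP dose. Rotarod latency to fall read after the 360 mg/kg cumulative dose.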

[11] = system: Mus musculus; assay: Neuroprotective activity in C57BL/6 mouse model of 3-NP-induced intoxication assessed as effect on body weight at 20 mg/kg, ip measured after 5 days (91.4 %); format: functional; conditions: time 5 day; procedure, shortened: as §3
[12] = system: Mus musculus; assay: Immunosuppressive activity in MOG (35 to 55 residues)/pertussis toxin-induced experimental autoimmune encephalomyelitis C57BL/6 mouse model assessed as reduction in clinical scores at 20 mg/kg, ip starting from 20 days post disease progression and administered for 2 weeks; format: functional, organism-based
[13] = system: Mus musculus; assay: Neuroprotective activity in C57BL/6 mouse model of 3-NP-induced intoxication assessed as improvement in latency to fall at 20 mg/kg, ip by rotarod test relative to control; format: functional; procedure, shortened: as §3
[14] = Hydrolytic stability of the compound in mouse serum assessed as parent compound remaining measured after 24 hrs; format: ADME, cell-free; conditions: read-out: Stability
Procedure, shortened: (§4)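 Hydrolytic stability measured in mouse serum at 1 h and 24 h.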

[15] = system: Mus musculus; assay: Neuroprotective activity in C57BL/6 mouse model of 3-NP-induced intoxication assessed as reduction in IL6 production at 20 mg/kg, ip by sandwich ELISA
[16] = Hydrolytic stability of the compound in mouse serum assessed as parent compound remaining measured after 1 hr; format: ADME, cell-free; conditions: read-out: Stability; procedure, shortened: as §4
[17] = system: Mus musculus; assay: Neuroprotective activity in C57BL/6 mouse model of 3-NP-induced intoxication assessed as reduction in truncal dystonia at 20 mg/kg, ip measured after 5 days relative to control; format: functional; set-up: scale not given: the % may be the effect or the level left; conditions: time 5 day, in the assay text read “overall motor score” for “truncal dystonia”; procedure, shortened: as §3
[18] = system: SH-SY5Y; assay: Neuroprotective activity against H2O2-induced oxidative stress in human SH-SY5Y cells assessed as increase in cell viability at 100 uM pretreated with H2O2 for 10 mins followed by compound treatment and measured after 24 hrs by MTT assay relative to control; format: functional
[19] = system: RAW264.7; assay: Antiinflammatory activity in mouse RAW 264.7 cells assessed as decrease in LPS-induced IL-6 production at 10 uM measured after 24 hrs by ELISA; format: functional, cell-based
Procedure, shortened: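 RAW 264.7 macrophages, 5 × 10⁵ per well, compound added then stimulated with LPS (final 100 ng/mL) or left unstimulated; IL-6 in supernatant measured after 24 h by sandwich ELISA with capture/biotinylated detection antibodies.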

[20] = Aqueous solubility of the compound; format: physicochemical
[21] = system: RAW264.7; assay: Antiinflammatory activity in mouse RAW 264.7 cells assessed as inhibition of LPS-induced nitric oxide production at 10 uM measured after 24 hrs by Griess reagent assay; format: functional, cell-based
Procedure, shortened: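 NO in 24 h culture supernatants of LPS-stimulated RAW 264.7 cells (compound 10 µM, LPS final 100 ng/mL) estimated indirectly as nitrite concentration.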

SMILES | LOAEL [1] [µM] | Activity [2] | Activity [3] | LC50 at 96 h [4] [µM] | NOAEL [6] [µM] | also measured
CC[Si](CC)(CC)Oc1ccc(/C=C/c2cc(O)cc(O[Si](CC)(CC)CC)c2)cc1 | 1000 | Active | Active | 380 | 100 | Activity [5]: Active
CC(C)[Si](Oc1ccc(/C=C/c2cc(O[C@@H]3O[C@H](CO)[C@@H](O)[C@H](O)[C@H]3O)cc(O[Si](C(C)C)(C(C)C)C(C)C)c2)cc1)(C(C)C)C(C)C | 1000 |  |  | > 1000 | 1000 | remaining at 72 h [7]: > 80%; remaining at 72 h [8]: > 80%
CC(C)(C)[Si](C)(C)Oc1ccc(/C=C/c2cc(O)cc(O[Si](C)(C)C(C)(C)C)c2)cc1 |  | Active | Active |  |  | 
CC(C)[Si](Oc1cc(O)cc(/C=C/c2ccc(O)cc2)c1)(C(C)C)C(C)C |  |  | Active |  |  | Activity [9]: > 50%
CC(C)(C)[Si](C)(C)Oc1cc(O)cc(/C=C/c2ccc(O)cc2)c1 |  |  | Active |  |  | Activity [9]: > 50%
CC(C)[Si](Oc1ccc(/C=C/c2cc(O)cc(O)c2)cc1)(C(C)C)C(C)C |  |  | Active |  |  | Activity [9]: > 50%
CC(C)(C)[Si](C)(C)Oc1cc(/C=C/c2ccc(O)cc2)cc(O[Si](C)(C)C(C)(C)C)c1 |  | Active | Active |  |  | 
CCCCCCCC(=O)OC[C@H]1O[C@@H](Oc2cc(O)cc(/C=C/c3ccc(O)cc3)c2)[C@H](O)[C@@H](O)[C@@H]1O | 10 | Active |  |  | 1 | 
CCCCCCCC(=O)OC[C@H]1O[C@@H](Oc2cc(/C=C/c3ccc(O[Si](C(C)C)(C(C)C)C(C)C)cc3)cc(O[Si](C(C)C)(C(C)C)C(C)C)c2)[C@H](O)[C@@H](O)[C@@H]1O | 1000 |  |  | 407 | 100 | 
CCCCCCCC(=O)OC[C@@H]1O[C@H](Oc2ccc(/C=C/c3cc(O[Si](C(C)C)(C(C)C)C(C)C)cc(O[Si](C(C)C)(C(C)C)C(C)C)c3)cc2)[C@@H](O)[C@H](O)[C@H]1O | 1000 |  |  | 407 | 100 | Activity [10]: Active; Activity [11]: 94.8%; Activity [12]: Active; Activity [13]: 10%; remaining at 24 h [14]: 15%; Activity [15]: Active; remaining at 1 h [16]: 75%; remaining at 72 h [7]: > 80%; remaining at 72 h [8]: > 80%; Activity [17]: 26.5%; Activity [5]: Active
CCCC(=O)Oc1ccc(/C=C/c2cc(O[Si](CC)(CC)CC)cc(O[Si](CC)(CC)CC)c2)cc1 | 1000 |  |  | 407 | 100 | 
CC(C)[Si](Oc1cc(/C=C/c2ccc(O)cc2)cc(O[Si](C(C)C)(C(C)C)C(C)C)c1)(C(C)C)C(C)C |  |  | Active |  |  | Activity [18]: 100%; remaining at 72 h [7]: > 80%; remaining at 72 h [8]: > 80%; Activity [19]: Active; Activity [5]: Active
CC[Si](CC)(CC)Oc1ccc(/C=C/c2cc(O)cc(O)c2)cc1 |  | Active |  |  |  | 
Oc1ccc(/C=C/c2cc(O)cc(O)c2)cc1 [RESVERATROL] | > 1000 |  |  | > 1000 | 1000 | Activity [5]: Active; solubility [20]: 0.05 mg/mL (≈ 219 µM)
CC(C)[Si](Oc1cc(/C=C/c2ccc(O[C@H]3O[C@@H](CO)[C@H](O)[C@@H](O)[C@@H]3O)cc2)cc(O[Si](C(C)C)(C(C)C)C(C)C)c1)(C(C)C)C(C)C | 1000 |  |  | > 1000 | 1000 | 
CC[Si](CC)(CC)Oc1cc(/C=C/c2ccc(O)cc2)cc(O[Si](CC)(CC)CC)c1 | 1000 | Active |  | 475 | 100 | inhibition [21]: Active; Activity [5]: Active
CC(C)[Si](Oc1ccc(/C=C/c2cc(O)cc(O[Si](C(C)C)(C(C)C)C(C)C)c2)cc1)(C(C)C)C(C)C | 1000 | Active | Active | > 1000 | > 1000 | Activity [19]: Active
CCNC(=O)Oc1ccc(/C=C/c2cc(O[Si](C(C)C)(C(C)C)C(C)C)cc(O[Si](C(C)C)(C(C)C)C(C)C)c2)cc1 | 1000 |  |  |  | 1000 | 
CC[Si](CC)(CC)Oc1cc(O)cc(/C=C/c2ccc(O)cc2)c1 |  | Active |  |  |  | 
